Screening data (PubChem BioAssay)
MT stabilizer: microtubule stabilizers in HeLa cells. 200,000 tested, 0.83% active. HeLa tubulin immunostaining HCS, 24 h; share of cells brighter than vehicle mean+2SD. % tubulin-high responders, % at 10 µM. AID 2205;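 active means plate Z-score above 3 for both tubulin-high and condensed-nucleus cell shares, with cell loss under 80%, at 10 µM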;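 further: anti alpha tubulin signal scored within the nucleus-defined area of each cell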
BaF3 tox: parental Ba/F3 viability inhibition as JAK2V617F counter-screen. 220,000 tested, 1.1% active. AID 1486. CellTiter-Glo ATP luminescence. inhibition, % at 5.6 µM;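 active means inhibition above a per-campaign cutoff, the mean inhibition of all tested compounds plus 3 SD, cut at about 27% in these data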;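 further: 0% = DMSO wells and 100% = JAK Inhibitor I control wells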
IEC-6 tox: kills IEC-6 intestinal cells in KLF5 counter-screen; IEC-6 cytotoxicity, luminescence viability; inhibition, % at 5 µM; 290,000 tested, 0.78% active; in the data active means inhibition above about 22%;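 further: 0% = plate median of test compound wells and 100% = cytotoxic reference compound wells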
Ba/F3 V617F tox: reduce viability of Ba/F3 cells dependent on JAK2V617F | Ba/F3 EpoR-JAK2V617F viability, ATP luminescence | inhibition, % at 5.6 µM | 220,000 tested, 1.1% active | AID 1446;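 active means inhibition above the campaign mean plus 3 SD over all tested compounds, cut at about 24% in these data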;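 further: cytokine-independent growth of Ba/F3 cells driven by EpoR plus mutant JAK2; 0% = DMSO-treated cells and 100% = JAK inhibitor I control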
bCat nuc transl: alters nuclear translocation of beta-catenin in HeLa cells; immunofluorescence imaging; nuclear translocation activity, % at 5 µM; 190,000 tested, 0.3% active; AID 1665;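 active means nuclear translocation activity above 50% at 5 µM, with a well cell count of 50 or more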;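 further: per-cell ratio of nuclear to cytoplasmic median beta-catenin stain intensity; plate controls were DMSO negative control for no effect and GSK-3 inhibitor IX positive control for full effect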
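Test system: human HeLa cells, endogenous beta-catenin. Times: 24 h compound exposure, 37°C. Measured by: beta-catenin immunofluorescence imaging with DAPI.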
KLF5 inh: inhibitors of KLF5 expression. DLD-1 KLF5 promoter-luciferase reporter, luminescence. AID 1700. inhibition, % at 5 µM. 290,000 tested, 0.23% active;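 active means inhibition above a per-plate limit of that plate's mean compound inhibition plus 3 SD, cut at about 60% in these data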;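 further: 0% = DMSO wells and 100% = LY294002 at 200 µM; higher means less KLF5 promoter-driven luciferase light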
An asterisk follows results filed as active; · = not tested or not shown. Hits are enriched below; roughly 2.1% of the tested compounds scored in any of these assays.

SMILES | MT stabilizer | BaF3 tox | IEC-6 tox | Ba/F3 V617F tox | bCat nuc transl | KLF5 inh
CN(C)c1ccc(NC(=O)CCCCCn2nnc3ccccc3c2=O)cc1 | · | · | 0.1 | · | · | -32.6
O=c1oc(-c2cccs2)nc2ccccc12 | 1.4 | 1.8 | 4.4 | 0.1 | -0.6 | -10.2
O=C1CCC(C(=O)N2CCCC(Nc3ccc(F)cc3)C2)=NN1 (configuration not stated) | · | · | 0.3 | · | · | -28.7
Cc1nc(NC(=O)/C=C/c2ccco2)sc1C | 15.5* | 8.1 | 6.3 | 2.0 | -2.6 | -37.2
CC1CCC(NC(=O)CCNC(=O)c2ccccc2)CC1 (configuration not stated) | 2.5 | -3.4 | 4.3 | -1.6 | -2.2 | -18.8
COc1ccc(C(=O)N(Cc2ccccc2)Cc2cc3cc4c(cc3[nH]c2=O)OCCO4)cc1 | 36.3* | 4.3 | 1.5 | -2.8 | -2.2 | -18.3
COc1ccc(-c2ncncc2-c2csc(C)n2)c(O)c1OC | 1.5 | 2.8 | -2.1 | -1.9 | -0.9 | -19.1
CCOc1ccc(N(CC(=O)Nc2ccc(C)cc2)S(=O)(=O)c2c(C)noc2C)cc1 | 3.1 | -0.9 | -0.7 | -2.3 | 0.3 | -1.1
COc1cc(OC)cc(C(=O)N[C@H](C(=O)Nc2nnc(C3CC3)s2)C(C)C)c1 | 5.6 | 5.4 | -17.7 | 2.8 | -3.8 | -13.7
N#Cc1ccc[n+](CC(=O)c2ccc(Cl)cc2)c1 | · | · | 4.9 | · | · | 12.2
O=C(C/C=N/OCc1c(Cl)cccc1Cl)c1cnc(-c2ccccc2)s1 | 1.2 | 72.4* | -5.4 | -6.2 | -2.4 | -12.0
CCN(CC)c1ccc(NC(=S)NC(=O)c2cccs2)cc1 | 1.8 | 2.8 | 1.8 | 0.3 | -0.8 | -78.3
CCOC(=O)c1c(NC(=O)CC2SC(N)=NC2=O)sc(C)c1C (configuration not stated) | 0.9 | 7.4 | 3.9 | -1.0 | 3.8 | -9.2
CCCCOC(=O)CSC1=C(C#N)C(c2ccc3c(c2)OCO3)CC(=O)N1 (configuration not stated) | 9.4 | 4.0 | -0.4 | 2.1 | -6.8 | -18.1
O=C(/C=C\c1ccco1)Nc1cc([N+](=O)[O-])ccc1F | 3.6 | 43.4* | -2.7 | 73.4* | 55.9* | -39.2
COc1cc2c(cc1OC)CN(C(=S)Nc1ccccc1)CC2 | 3.5 | 33.1* | -3.1 | 4.2 | · | -10.1
CCOC(=O)c1c(S(=O)(=O)NCc2ccco2)c(C)n(C)c1C | · | · | -5.8 | · | · | -19.0
O=C(O)/C=C/c1ccc2ccccc2n1 | 3.8 | 1.2 | -1.0 | -2.3 | 2.2 | -16.4
CCC(C)c1ccccc1NC(=O)COC(=O)c1ccc2[nH]c3c(c2c1)CCCC3 (configuration not stated) | 12.6* | -0.1 | 4.4 | -7.2 | 0.4 | -0.6
Cc1ccc([N+](=O)[O-])cc1NC(=O)Nc1cccc(F)c1 | · | 36.8* | 10.8 | 39.5* | -4.0 | -36.3
CCCCCNC(=O)N[C@H](C(=O)O)C(C)C | 4.7 | 89.9* | 3.5 | -4.9 | 6.7 | 3.4
Cn1c(=O)c(-c2cc(Br)ccc2N)nc2ccccc21 | 2.5 | 46.0* | 8.6 | 40.1* | · | -13.4
O=C(CSc1cc([N+](=O)[O-])cc(S(=O)(=O)Cc2ccccc2)c1)NC1CC1 | 2.7 | 6.6 | 4.3 | -1.0 | -0.8 | 2.7
Cc1ccccc1-n1nnnc1Sc1nnnn1-c1ccccc1 | 0.8 | -0.3 | 3.9 | 4.5 | -0.2 | -29.0
COc1cc(/C=N/NC(=S)Nc2cccc(Cl)c2C)ccc1OCC(=O)N1CC(C)OC(C)C1 (configuration not stated) | 5.1 | 2.8 | 0.7 | 1.2 | 3.8 | 0.4
COc1cc(C2C(C#N)=C(N)Oc3cc(N(C)C)ccc32)cc2c1OCO2 (configuration not stated) | 14.1* | 12.1 | 0.7 | 3.8 | 79.7* | -33.4
O=S(=O)(Nc1ccc(N2CCOCC2)cc1)c1ccc(F)cc1 | 2.6 | 89.7* | -6.0 | 1.5 | -1.0 | -6.5
COCCN(CC(=O)NCC1CCCO1)C(=O)CCC(=O)Nc1cc(C)ccn1 (configuration not stated) | 3.3 | 3.1 | -3.1 | 0.2 | 1.0 | -38.4
O=C(CSc1nnc(-c2ccccn2)o1)Nc1ccccc1Cl | · | · | -5.9 | · | · | -106.6
CC1=CC(C)(C)N(S(=O)(=O)c2ccc(F)cc2)c2ccccc21 | 25.3* | 2.2 | -5.8 | -0.2 | 0.3 | -20.9
